# Measured values published in ChEMBL document CHEMBL2086331, “Novel triazolopyridylbenzamides as potent and selective p38α inhibitors” (Bioorg Med Chem Lett, 2012).
# How the values were obtained:
# Blood = assay: Inhibition of LPS-induced TNFalpha production in human whole blood; format: functional, tissue-based
# [1] = Stability in rat hepatic microsomes assessed as compound turnover at 5 uM incubated for 30 mins in presence of NADPH; format: ADME; details: liver microsomes, read-out: Drug degradation
# Summary of the method: (§1)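 Rat or human hepatic microsomes (1 mg/mL) with NADPH, test compound 5 µM, 30 min at 37 °C; readout is % turnover of parent.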
# [2] = Stability in human hepatic microsomes assessed as compound turnover at 5 uM incubated for 30 mins in presence of NADPH; format: ADME; details: liver microsomes, read-out: Drug degradation; summary of the method: as §1
# [3] = Passive permeability from basolateral to apical side in human Caco2 cells at 12.5 uM; format: ADME, cell-based; details: Caco-2, read-out: permeability
# Summary of the method: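 Caco-2 monolayer, test compound 12.5 µM; passive apparent permeability measured in both AB and BA directions, reported in 10^-6 cm/s.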
# CHO [4] = assay: Cytotoxicity against CHO cells at 200 uM; format: cell-based, Cricetulus griseus; details: chinese hamster
# [5] = Protein binding in rat plasma; format: ADME, cell-free; details: read-out: PPB (converted)
# [6] = Protein binding in human plasma; format: ADME, cell-free; details: read-out: PPB (converted)
# [7] = Half life in Wistar rat at 1 mg/kg, iv; format: ADME, organism-based; parameters: dose 1 mg/kg, route intravenous; details: in vivo
# Summary of the method: (§2)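 Wistar rats, single dose either iv 1 mg/kg in 40% PEG + 0.4% HCl 1 N, or oral 10 mg/kg in 0.5% methylcellulose + 0.1% Tween 80; plasma PK parameters reported as mean values (n = 2).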
# [8] = AUC in Wistar rat at 1 mg/kg, iv; format: ADME, organism-based; parameters: dose 1 mg/kg, route intravenous; details: plasma; summary of the method: as §2
# [9] = Clearance in Wistar rat at 1 mg/kg, iv; format: ADME, organism-based; parameters: dose 1 mg/kg, route intravenous; details: in vivo; summary of the method: as §2
# [10] = Volume of distribution at steady state in Wistar rat at 1 mg/kg, iv; format: ADME, organism-based; parameters: dose 1 mg/kg, route intravenous; details: in vivo, read-out: Vdss; summary of the method: as §2
# [11] = Cmax in Wistar rat at 10 mg/kg, po; format: ADME, organism-based; parameters: dose 10 mg/kg, route oral; details: in vivo; summary of the method: as §2
# [12] = AUC in Wistar rat at 10 mg/kg, po; format: ADME, organism-based; parameters: dose 10 mg/kg, route oral; details: plasma; summary of the method: as §2
# [13] = Oral bioavailability in Wistar rat at 10 mg/kg; format: ADME, organism-based; details: in vivo; summary of the method: as §2
# [14] = AUC in beagle dog at 1 mg/kg, iv; format: ADME, organism-based, Canis lupus familiaris; parameters: dose 1 mg/kg, route intravenous; details: plasma
# Summary of the method: (§3)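 Beagle dogs dosed 1 mg/kg iv or 1 mg/kg po; pharmacokinetic parameters reported as mean values of n = 2 animals.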
# [15] = Clearance in beagle dog at 1 mg/kg, iv; format: ADME, organism-based, Canis lupus familiaris; parameters: dose 1 mg/kg, route intravenous; details: in vivo; summary of the method: as §3
# [16] = Volume of distribution at steady state in beagle dog at 1 mg/kg, iv; format: ADME, organism-based, Canis lupus familiaris; parameters: dose 1 mg/kg, route intravenous; details: in vivo, read-out: Vdss; summary of the method: as §3
# [17] = Cmax in beagle dog at 1 mg/kg, po; format: ADME, organism-based, Canis lupus familiaris; parameters: dose 1 mg/kg, route oral; details: in vivo; summary of the method: as §3
# [18] = AUC in beagle dog at 1 mg/kg, po; format: ADME, organism-based, Canis lupus familiaris; parameters: dose 1 mg/kg, route oral; details: plasma; summary of the method: as §3
# [19] = Oral bioavailability in beagle dog at 1 mg/kg; format: ADME, organism-based, Canis lupus familiaris; details: in vivo; summary of the method: as §3
# [20] = Half life in beagle dog at 1 mg/kg, iv; format: ADME, organism-based, Canis lupus familiaris; parameters: dose 1 mg/kg, route intravenous; details: in vivo; summary of the method: as §3
# CHO [21] = assay: Toxicity against CHO cells; format: cell-based, Cricetulus griseus; details: chinese hamster
# Cytochrome P450 1A2 = target: T1, Cytochrome P450 1A2 (Homo sapiens, UniProt P05177); assay: Inhibition of CYP1A2 at < 25 uM; format: ADME
# T1 sequence (P05177 whole entry): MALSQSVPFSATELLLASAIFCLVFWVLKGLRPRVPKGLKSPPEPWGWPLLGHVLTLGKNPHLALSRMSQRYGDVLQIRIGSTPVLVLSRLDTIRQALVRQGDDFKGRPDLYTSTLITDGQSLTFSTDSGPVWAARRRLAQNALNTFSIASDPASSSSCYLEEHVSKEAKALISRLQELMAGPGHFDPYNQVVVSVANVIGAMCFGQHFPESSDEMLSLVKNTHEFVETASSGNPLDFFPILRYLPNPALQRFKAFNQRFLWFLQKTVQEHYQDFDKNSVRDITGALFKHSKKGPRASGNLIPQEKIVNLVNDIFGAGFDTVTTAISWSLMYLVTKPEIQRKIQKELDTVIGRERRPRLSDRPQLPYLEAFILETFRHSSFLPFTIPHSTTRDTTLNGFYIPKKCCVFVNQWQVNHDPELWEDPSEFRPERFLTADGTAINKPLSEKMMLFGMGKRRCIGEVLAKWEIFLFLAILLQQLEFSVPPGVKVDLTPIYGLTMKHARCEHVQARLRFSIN
# Cytochrome P450 3A4 = Cytochrome P450 3A4 (Homo sapiens, UniProt P08684); assay: Inhibition of CYP3A4 at < 25 uM; format: ADME
# Cytochrome P450 2C9 = Cytochrome P450 2C9 (Homo sapiens, UniProt P11712); assay: Inhibition of CYP2C9 at < 25 uM; format: ADME
# Cytochrome P450 2C19 = Cytochrome P450 2C19 (Homo sapiens, UniProt P33261); assay: Inhibition of CYP2C19 at < 25 uM; format: ADME
# Cytochrome P450 2D6 = Cytochrome P450 2D6 (Homo sapiens, UniProt P10635); assay: Inhibition of CYP2D6 at < 25 uM; format: ADME
# [22] = target: T2, RAF proto-oncogene serine/threonine-protein kinase (Homo sapiens, UniProt P04049); assay: Inhibition of c-Raf
# Rattus norvegicus [23] = assay: Inhibition of TNFalpha release in rat LPS-induced endotoxemia model dosed orally 1 hr prior to LPS challenge and measured 1.5 hrs post LPS challenge; format: functional; details: po
# Summary of the method: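 Rats given compound orally 1 h before LPS challenge to induce endotoxemia; plasma TNFα quantified 1.5 h after LPS, at peak TNF production.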
# Rattus norvegicus [24] = assay: Antiarthritic effect in rat adjuvant-induced arthritis model assessed as inhibition of right paw edema at 3 mg/kg, po dosed daily during last 10 days of test; format: functional; details: 240 h
# Summary of the method: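 Arthritis induced by complete Freund's adjuvant injected into left hind paw; oral compound daily over final 10 days of protocol; right (non-injected) paw volume monitored, result as % inhibition of oedema.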
# in vitro = details: human, Caco-2
# CHO [25] = assay: Cytotoxicity against CHO cells; format: cell-based; details: Cricetulus griseus
# [26] = target: T2, RAF proto-oncogene serine/threonine-protein kinase; assay: Inhibition of c-Raf at 10 uM
# Summary of the method: (§4)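 Upstate 55-kinase panel; single inhibitor concentration 10 µM, duplicate wells, ATP at the Km of each kinase.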
# [27] = target: Proto-oncogene tyrosine-protein kinase receptor Ret (Homo sapiens, UniProt P07949); assay: Inhibition of RET at 10 uM; summary of the method: as §4
# Proto-oncogene tyrosine-protein kinase receptor Ret, sequence (P07949 whole entry): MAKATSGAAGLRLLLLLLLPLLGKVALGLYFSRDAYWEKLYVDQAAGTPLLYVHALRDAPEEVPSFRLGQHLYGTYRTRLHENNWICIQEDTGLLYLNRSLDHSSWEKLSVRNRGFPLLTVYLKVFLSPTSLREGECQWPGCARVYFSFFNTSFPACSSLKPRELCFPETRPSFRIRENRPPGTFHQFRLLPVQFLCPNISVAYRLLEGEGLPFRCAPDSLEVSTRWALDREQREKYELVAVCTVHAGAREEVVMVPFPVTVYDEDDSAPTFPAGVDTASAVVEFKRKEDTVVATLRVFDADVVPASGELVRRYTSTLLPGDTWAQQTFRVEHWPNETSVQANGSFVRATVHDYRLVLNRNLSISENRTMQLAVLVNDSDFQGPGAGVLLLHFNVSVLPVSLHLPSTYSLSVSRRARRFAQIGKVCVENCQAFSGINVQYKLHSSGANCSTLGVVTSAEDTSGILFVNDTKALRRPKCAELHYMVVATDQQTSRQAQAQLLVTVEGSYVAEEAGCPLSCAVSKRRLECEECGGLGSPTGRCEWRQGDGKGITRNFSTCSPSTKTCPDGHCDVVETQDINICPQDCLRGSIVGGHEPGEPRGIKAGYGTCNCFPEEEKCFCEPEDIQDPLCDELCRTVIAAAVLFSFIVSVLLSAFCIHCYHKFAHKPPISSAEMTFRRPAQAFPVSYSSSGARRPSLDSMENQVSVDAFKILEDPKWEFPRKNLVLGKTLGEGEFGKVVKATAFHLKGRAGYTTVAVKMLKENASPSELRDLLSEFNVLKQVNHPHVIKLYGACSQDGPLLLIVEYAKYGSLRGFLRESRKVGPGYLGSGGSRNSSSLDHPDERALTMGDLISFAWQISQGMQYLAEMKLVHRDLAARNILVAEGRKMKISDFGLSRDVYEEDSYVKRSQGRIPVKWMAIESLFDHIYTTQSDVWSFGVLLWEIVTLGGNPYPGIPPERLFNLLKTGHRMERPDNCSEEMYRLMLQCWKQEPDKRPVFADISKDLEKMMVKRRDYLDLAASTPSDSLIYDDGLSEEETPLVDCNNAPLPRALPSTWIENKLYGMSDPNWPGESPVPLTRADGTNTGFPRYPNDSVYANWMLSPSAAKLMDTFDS
# Cytochrome P450 2C9, sequence (P11712 whole entry): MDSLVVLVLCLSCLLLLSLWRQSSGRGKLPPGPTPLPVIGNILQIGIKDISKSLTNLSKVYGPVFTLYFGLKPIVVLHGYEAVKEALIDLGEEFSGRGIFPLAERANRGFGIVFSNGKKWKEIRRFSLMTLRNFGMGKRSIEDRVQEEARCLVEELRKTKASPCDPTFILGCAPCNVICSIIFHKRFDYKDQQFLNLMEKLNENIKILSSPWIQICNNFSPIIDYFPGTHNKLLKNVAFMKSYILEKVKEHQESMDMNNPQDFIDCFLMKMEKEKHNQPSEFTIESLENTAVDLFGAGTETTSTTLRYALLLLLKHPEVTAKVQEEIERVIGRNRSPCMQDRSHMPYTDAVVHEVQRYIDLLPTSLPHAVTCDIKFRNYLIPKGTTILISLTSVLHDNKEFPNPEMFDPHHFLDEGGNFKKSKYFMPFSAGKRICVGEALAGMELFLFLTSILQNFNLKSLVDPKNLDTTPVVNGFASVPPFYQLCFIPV
# Cytochrome P450 2D6, sequence (P10635 whole entry): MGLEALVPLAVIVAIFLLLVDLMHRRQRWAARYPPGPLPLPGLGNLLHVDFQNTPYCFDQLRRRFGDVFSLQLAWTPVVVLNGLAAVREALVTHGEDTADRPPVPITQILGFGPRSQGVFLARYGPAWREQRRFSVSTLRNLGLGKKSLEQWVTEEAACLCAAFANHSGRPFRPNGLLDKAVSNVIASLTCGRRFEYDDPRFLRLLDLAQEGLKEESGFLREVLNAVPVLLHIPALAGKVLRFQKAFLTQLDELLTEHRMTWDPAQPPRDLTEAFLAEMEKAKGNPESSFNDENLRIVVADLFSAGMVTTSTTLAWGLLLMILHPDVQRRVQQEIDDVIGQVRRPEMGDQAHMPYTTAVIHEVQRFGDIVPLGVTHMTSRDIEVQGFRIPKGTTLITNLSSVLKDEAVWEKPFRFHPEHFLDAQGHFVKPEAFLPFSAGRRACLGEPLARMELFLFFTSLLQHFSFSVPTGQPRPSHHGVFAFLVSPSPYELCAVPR
# T2 sequence (P04049 whole entry): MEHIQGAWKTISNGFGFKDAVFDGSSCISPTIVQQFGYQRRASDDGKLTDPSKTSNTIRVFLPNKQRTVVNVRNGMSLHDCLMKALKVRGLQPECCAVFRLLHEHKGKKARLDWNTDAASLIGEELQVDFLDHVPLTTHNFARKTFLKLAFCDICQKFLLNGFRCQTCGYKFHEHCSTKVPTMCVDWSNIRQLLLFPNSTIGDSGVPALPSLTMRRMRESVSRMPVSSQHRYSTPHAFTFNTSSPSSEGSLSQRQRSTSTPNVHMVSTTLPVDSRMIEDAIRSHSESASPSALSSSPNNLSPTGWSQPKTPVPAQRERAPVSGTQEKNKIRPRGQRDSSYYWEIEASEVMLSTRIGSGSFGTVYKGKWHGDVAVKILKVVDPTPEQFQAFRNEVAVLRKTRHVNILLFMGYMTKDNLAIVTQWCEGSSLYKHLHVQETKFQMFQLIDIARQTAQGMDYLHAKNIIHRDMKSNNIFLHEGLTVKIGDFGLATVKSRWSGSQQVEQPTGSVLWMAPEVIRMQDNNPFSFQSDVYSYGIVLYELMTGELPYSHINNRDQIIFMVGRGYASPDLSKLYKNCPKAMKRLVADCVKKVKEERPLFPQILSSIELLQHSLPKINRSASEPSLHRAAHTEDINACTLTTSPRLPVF
# Cytochrome P450 3A4, sequence (P08684 whole entry): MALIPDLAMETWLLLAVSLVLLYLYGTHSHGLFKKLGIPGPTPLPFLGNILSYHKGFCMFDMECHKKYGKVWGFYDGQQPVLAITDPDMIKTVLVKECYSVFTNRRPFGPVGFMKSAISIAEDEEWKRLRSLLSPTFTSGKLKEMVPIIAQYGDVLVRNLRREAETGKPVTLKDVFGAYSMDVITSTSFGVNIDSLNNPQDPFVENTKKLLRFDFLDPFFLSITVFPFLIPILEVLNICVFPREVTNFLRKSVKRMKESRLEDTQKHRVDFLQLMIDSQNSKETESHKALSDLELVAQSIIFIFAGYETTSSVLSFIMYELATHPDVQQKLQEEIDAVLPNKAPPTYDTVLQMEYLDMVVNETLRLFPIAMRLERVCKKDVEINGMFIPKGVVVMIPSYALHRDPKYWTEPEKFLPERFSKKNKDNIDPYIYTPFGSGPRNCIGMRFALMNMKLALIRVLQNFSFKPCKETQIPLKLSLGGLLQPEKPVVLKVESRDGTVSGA
# Cytochrome P450 2C19, sequence (P33261 whole entry): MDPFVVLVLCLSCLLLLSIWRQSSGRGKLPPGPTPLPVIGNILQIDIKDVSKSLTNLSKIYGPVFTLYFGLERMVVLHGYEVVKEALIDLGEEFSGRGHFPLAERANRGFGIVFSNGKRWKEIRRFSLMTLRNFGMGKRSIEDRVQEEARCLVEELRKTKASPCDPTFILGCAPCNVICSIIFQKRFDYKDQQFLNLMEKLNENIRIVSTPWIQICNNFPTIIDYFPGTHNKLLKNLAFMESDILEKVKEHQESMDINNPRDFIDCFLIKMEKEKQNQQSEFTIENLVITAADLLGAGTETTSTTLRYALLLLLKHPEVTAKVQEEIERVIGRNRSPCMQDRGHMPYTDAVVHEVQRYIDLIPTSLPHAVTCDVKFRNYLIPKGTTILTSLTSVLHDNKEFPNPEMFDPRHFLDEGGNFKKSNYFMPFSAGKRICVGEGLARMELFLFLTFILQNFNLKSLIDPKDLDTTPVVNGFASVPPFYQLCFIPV
smiles,measurement,setting,value
Cc1c(F)cc(C(=O)NC2CC2)cc1-c1ccn2c(C(C)(C)N(C)C)nnc2c1,IC50,Blood,84 nM
Cc1c(F)cc(C(=O)NC2CC2)cc1-c1c(F)cn2c(C(C)(C)N(C)C)nnc2c1F,IC50,Blood,124 nM
Cc1ccc(C(=O)NC2CC2)cc1-c1ccn2c(C3CCOCC3)nnc2c1,IC50,Blood,667 nM
Cc1ccc(C(=O)NC2CC2)cc1-c1ccn2c(C3CC3)nnc2c1,IC50,Blood,25 nM
Cc1c(F)cc(C(=O)NC2CC2)cc1-c1c(F)cn2c(C(C)C)nnc2c1F,IC50,Blood,467 nM
Cc1ccc(C(=O)NC2CC2)cc1-c1ccn2c(C(C)(C)C)nnc2c1,IC50,Blood,30 nM
same,"metabolised at 0.5 h, 5 µM",[1],< 5%
same,"metabolised at 0.5 h, 5 µM",[2],< 5%
same,Papp B→A at 12.5 µM,[3],18 ×10⁻⁶ cm/s
same,Activity,CHO [4],50%
same,fraction unbound,[5],0.39
same,fraction unbound,[6],0.42
same,half-life,[7],3.4 h
same,AUC,[8],2120 ng·h/mL
same,clearance,[9],7.8 mL/min/kg
same,Vd,[10],2 L/kg
same,Cmax,[11],2600 ng/mL
same,AUC,[12],19400 ng·h/mL
same,bioavailability,[13],93%
same,AUC,[14],1690 ng·h/mL
same,clearance,[15],9.9 mL/min/kg
same,Vd,[16],1.7 L/kg
same,Cmax,[17],215 ng/mL
same,AUC,[18],1260 ng·h/mL
same,bioavailability,[19],75%
same,half-life,[20],2.5 h
same,Activity,CHO [21],Non-toxic
same,inhibition (INH),Cytochrome P450 1A2,Not Active
same,inhibition (INH),Cytochrome P450 3A4,Not Active
same,inhibition (INH),Cytochrome P450 2C9,Not Active
same,inhibition (INH),Cytochrome P450 2C19,Not Active
same,inhibition (INH),Cytochrome P450 2D6,Not Active
same,IC50,[22],3200 nM
same,ED50,Rattus norvegicus [23],0.26 mg/kg
same,inhibition in vivo at 3 mg/kg,Rattus norvegicus [24],60%
same,Papp A→B at 12.5 µM,in vitro,15 ×10⁻⁶ cm/s
Cc1c(F)cc(C(=O)NC2CC2)cc1-c1ccn2c(C3(C)CC3)nnc2c1,IC50,Blood,117 nM
Cc1c(F)cc(C(=O)NC2CC2)cc1-c1ccn2c(-c3ccncc3Cl)nnc2c1,IC50,Blood,84 nM
Cc1c(F)cc(C(=O)NC2CC2)cc1-c1c(F)cn2c(C3CC3)nnc2c1F,IC50,Blood,1470 nM
Cc1c(F)cc(C(=O)NC2CC2)cc1-c1ccn2c(C(C)C)nnc2c1,IC50,Blood,115 nM
Cc1c(F)cc(C(=O)NC2CC2)cc1-c1ccn2c(C3CCOCC3)nnc2c1,IC50,Blood,405 nM
Cc1c(F)cc(C(=O)NC2CC2)cc1-c1ccn2c(C(C)(C)O)nnc2c1,IC50,Blood,105 nM
Cc1ccc(C(=O)NC2CC2)cc1-c1ccc2c(N3CCCCC3)noc2c1,IC50,Blood,98 nM
Cc1c(F)cc(C(=O)NC2CC2)cc1-c1ccn2c(C(C)(C)C)nnc2c1,IC50,Blood,48 nM
same,"metabolised at 0.5 h, 5 µM",[1],< 5%
same,"metabolised at 0.5 h, 5 µM",[2],< 5%
same,Papp B→A at 12.5 µM,[3],23 ×10⁻⁶ cm/s
same,IC50,CHO [25],107000 nM
same,fraction unbound,[5],0.21
same,fraction unbound,[6],0.16
same,half-life,[7],3.8 h
same,AUC,[8],2670 ng·h/mL
same,clearance,[9],6.5 mL/min/kg
same,Vd,[10],1.3 L/kg
same,Cmax,[11],2580 ng/mL
same,AUC,[12],17800 ng·h/mL
same,bioavailability,[13],66%
same,AUC,[14],2770 ng·h/mL
same,clearance,[15],6.2 mL/min/kg
same,Vd,[16],1.6 L/kg
same,half-life,[20],3.5 h
same,Activity,CHO [21],Non-toxic
same,inhibition (INH),Cytochrome P450 1A2,Not Active
same,inhibition (INH),Cytochrome P450 3A4,Not Active
same,inhibition (INH),Cytochrome P450 2C9,Not Active
same,inhibition (INH),Cytochrome P450 2C19,Not Active
same,inhibition (INH),Cytochrome P450 2D6,Not Active
same,inhibition,[26],66%
same,inhibition,[27],66%
same,Papp A→B at 12.5 µM,in vitro,27 ×10⁻⁶ cm/s
Cc1c(F)cc(C(=O)NC2CC2)cc1-c1ccn2c(C3CC3)nnc2c1,IC50,Blood,213 nM
Cc1c(F)cc(C(=O)NC2CC2)cc1-c1ccn2c(C(C)(C)NS(C)(=O)=O)nnc2c1,IC50,Blood,1110 nM
